From ChEMBL document CHEMBL4043220, “Rational design of conformationally constrained oxazolidinone-fused 1,2,3,4-tetrahydroisoquinoline derivatives as potential PDE4 inhibitors” (Bioorg Med Chem, 2017)

How the values were obtained:
[1] = target: T1, 3',5'-cyclic-AMP phosphodiesterase 4B (Homo sapiens, UniProt Q07343); experiment: Inhibition of PDE4B isolated from human U937 cells using [3H]-cAMP incubated for 30 mins
PBMC [2] = experiment: Inhibition of LPS-induced TNFalpha production in human PBMC pre-incubated for 30 mins before LPS stimulation for 18 hrs by TR-FRET assay; format: functional, cell-based
In short: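 PBMCs isolated from buffy coats (blood diluted 1:1 saline) and suspended at 5 × 10⁵ cells/mL in RPMI 1640 with 0.5% human serum albumin, pen/strep, 2 mM L-glutamine. 30 min compound pre-incubation, then 18 h LPS stimulation; supernatant TNF-α by TR-FRET (665 nm signal, 620 nm control); IC50 in μM.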

[3] = target: 3',5'-cyclic-AMP phosphodiesterase 4D (Homo sapiens, UniProt Q08499); experiment: Inhibition of PDE4D isolated from human U937 cells using [3H]-cAMP incubated for 30 mins
Chain of 3',5'-cyclic-AMP phosphodiesterase 4D (Q08499 whole entry): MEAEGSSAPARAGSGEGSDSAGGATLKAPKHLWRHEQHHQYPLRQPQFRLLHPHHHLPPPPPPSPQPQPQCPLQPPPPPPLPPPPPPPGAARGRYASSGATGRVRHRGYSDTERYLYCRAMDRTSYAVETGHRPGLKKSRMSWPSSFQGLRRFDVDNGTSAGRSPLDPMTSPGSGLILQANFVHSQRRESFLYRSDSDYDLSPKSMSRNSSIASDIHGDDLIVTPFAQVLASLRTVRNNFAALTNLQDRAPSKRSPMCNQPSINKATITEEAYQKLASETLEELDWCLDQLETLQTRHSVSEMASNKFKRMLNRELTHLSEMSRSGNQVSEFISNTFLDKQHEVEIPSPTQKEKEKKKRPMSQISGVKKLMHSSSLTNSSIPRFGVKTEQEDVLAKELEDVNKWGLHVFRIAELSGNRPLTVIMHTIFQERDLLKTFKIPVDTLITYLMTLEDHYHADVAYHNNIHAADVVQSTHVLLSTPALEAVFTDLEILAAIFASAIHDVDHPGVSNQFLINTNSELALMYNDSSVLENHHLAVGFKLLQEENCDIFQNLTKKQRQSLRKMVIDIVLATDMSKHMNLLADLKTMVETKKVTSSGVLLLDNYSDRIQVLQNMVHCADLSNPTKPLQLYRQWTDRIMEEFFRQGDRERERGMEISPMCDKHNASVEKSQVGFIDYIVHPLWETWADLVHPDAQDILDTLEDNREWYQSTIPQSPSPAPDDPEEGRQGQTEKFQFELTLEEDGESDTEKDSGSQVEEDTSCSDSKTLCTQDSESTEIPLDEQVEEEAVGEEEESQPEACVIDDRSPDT

Mus musculus = experiment: Inhibition of LPS-induced TNFalpha production in Swiss Albino mouse model of sepsis at 10 mg/kg, po pre-treated 30 mins before LPS challenge and measured 90 mins post LPS injection by ELISA method relative to untreated control; format: functional
In short: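 Female Swiss albino mice, weight-matched groups (n = 6), fasted 20 h with water; test compound given orally at 10 mg/kg as suspension in 0.5% Tween 80 / 0.25% sodium CMC, controls vehicle only. 30 min later 500 μg E. coli LPS (B4) i.p. in phosphate buffer; retro-orbital bleed at 90 min, serum TNF-α by mouse ELISA.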

Rattus norvegicus = experiment: Inhibition of LPS-induced neutropenia in Sprague-Dawley rat model of asthma assessed as reduction in neutrophils in BAL fluid at 10 mg/kg, po pre-treated 30 mins before LPS challenge and measured 6 hrs after LPS injection relative to untreated control; format: functional; details: in the assay text read “neutrophilia” for “neutropenia”
In short: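 Male Sprague Dawley rats acclimatized one week, randomized by weight (n = 6). Compound at 10 mg/kg po in 0.25% carboxymethyl cellulose vehicle given 30 min before 40 min exposure to 100 μg/mL E. coli LPS (B4). BAL at 6 h after exposure; total cell count and differential count versus control.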

PDE3B = PDE3B (Homo sapiens, UniProt Q13370); experiment: Inhibition of human PDE3B at 100 uM
[4] = target: T1, 3',5'-cyclic-AMP phosphodiesterase 4B; experiment: Inhibition of human PDE4B at 100 uM
PBMC [5] = experiment: Potency index, ratio of IC50 for rolipram to IC50 for test compound for inhibition of LPS-induced TNFalpha production in human PBMC pre-incubated for 30 mins before LPS stimulation for 18 hrs by TR-FRET assay; format: functional
PDE6C = PDE6C (Homo sapiens, UniProt P51160); experiment: Inhibition of human PDE6C at 100 uM
PDE9A = PDE9A (Homo sapiens, UniProt O76083); experiment: Inhibition of human PDE9A at 100 uM
Chain of PDE9A (O76083 whole entry): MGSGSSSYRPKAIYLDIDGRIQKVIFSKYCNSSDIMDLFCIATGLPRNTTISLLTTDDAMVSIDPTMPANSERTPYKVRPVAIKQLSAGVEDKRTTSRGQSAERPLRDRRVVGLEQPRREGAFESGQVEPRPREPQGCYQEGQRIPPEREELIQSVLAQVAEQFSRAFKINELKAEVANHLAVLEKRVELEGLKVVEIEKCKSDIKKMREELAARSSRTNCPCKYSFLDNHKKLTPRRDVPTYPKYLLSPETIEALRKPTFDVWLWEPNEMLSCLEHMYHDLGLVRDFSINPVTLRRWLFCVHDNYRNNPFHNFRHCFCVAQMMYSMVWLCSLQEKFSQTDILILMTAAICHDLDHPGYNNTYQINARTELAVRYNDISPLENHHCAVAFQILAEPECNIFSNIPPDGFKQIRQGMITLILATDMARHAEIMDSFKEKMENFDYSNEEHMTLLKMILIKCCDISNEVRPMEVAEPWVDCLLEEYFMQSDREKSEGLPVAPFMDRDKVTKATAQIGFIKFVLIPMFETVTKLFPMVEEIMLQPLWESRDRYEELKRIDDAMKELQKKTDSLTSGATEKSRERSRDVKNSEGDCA

PDE10A = PDE10A (Homo sapiens, UniProt Q9Y233); experiment: Inhibition of human PDE10A at 100 uM
PDE11A = PDE11A (Homo sapiens, UniProt Q9HCR9); experiment: Inhibition of human PDE11A at 100 uM
Chain of PDE11A (Q9HCR9 whole entry): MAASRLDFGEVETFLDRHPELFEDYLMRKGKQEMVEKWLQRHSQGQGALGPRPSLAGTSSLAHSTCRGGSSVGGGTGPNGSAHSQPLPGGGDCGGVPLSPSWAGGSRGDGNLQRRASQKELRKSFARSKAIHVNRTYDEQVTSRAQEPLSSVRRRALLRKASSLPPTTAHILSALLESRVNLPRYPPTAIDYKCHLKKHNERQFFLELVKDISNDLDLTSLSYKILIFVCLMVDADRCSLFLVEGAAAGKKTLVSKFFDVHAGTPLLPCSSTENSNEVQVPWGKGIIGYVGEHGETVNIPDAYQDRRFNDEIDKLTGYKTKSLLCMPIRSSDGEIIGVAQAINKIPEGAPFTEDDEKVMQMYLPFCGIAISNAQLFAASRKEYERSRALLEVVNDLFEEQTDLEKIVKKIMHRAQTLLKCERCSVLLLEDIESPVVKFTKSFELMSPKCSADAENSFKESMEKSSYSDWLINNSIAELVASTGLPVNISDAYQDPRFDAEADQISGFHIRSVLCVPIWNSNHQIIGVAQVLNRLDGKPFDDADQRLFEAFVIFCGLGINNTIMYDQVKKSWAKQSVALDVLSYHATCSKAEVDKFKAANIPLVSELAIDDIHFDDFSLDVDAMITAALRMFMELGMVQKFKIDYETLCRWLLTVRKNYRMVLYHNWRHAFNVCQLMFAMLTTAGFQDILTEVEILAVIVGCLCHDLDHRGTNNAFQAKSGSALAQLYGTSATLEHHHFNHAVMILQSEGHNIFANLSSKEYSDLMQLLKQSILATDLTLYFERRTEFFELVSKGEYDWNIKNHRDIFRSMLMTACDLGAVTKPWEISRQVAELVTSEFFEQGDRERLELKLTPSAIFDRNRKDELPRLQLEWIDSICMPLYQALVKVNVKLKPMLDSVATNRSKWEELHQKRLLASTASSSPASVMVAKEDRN

PDE2A = PDE2A (Homo sapiens, UniProt O00408); experiment: Inhibition of human PDE2A at 100 uM
Chain of PDE2A (O00408 whole entry): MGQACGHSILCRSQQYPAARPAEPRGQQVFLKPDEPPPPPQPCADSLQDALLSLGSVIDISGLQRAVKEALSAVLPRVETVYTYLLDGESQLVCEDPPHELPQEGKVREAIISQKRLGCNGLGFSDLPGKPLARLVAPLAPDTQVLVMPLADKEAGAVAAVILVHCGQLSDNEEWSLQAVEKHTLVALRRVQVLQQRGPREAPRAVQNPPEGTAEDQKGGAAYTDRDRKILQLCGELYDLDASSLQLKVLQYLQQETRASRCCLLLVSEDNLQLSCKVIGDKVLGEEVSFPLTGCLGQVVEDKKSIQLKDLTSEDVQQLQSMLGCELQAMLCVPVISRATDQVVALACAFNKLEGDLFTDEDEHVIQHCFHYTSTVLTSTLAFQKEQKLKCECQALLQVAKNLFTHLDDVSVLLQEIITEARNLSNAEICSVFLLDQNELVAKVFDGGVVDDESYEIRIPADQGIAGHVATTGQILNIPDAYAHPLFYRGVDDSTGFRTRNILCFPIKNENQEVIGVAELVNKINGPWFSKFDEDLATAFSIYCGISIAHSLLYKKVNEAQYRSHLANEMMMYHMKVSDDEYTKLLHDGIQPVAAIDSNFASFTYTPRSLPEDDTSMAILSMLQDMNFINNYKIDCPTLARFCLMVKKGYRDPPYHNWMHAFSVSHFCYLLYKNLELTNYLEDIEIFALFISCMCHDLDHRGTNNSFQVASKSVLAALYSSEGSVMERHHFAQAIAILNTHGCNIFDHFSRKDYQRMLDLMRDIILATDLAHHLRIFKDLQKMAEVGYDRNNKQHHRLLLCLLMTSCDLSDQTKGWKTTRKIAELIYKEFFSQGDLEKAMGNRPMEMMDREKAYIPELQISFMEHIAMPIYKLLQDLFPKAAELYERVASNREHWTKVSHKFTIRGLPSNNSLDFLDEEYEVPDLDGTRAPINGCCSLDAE

PDE8A = PDE8A (Homo sapiens, UniProt O60658); experiment: Inhibition of human PDE8A at 100 uM
PDE7A = PDE7A (Homo sapiens, UniProt Q13946); experiment: Inhibition of human PDE7A at 100 uM
Chain of PDE7A (Q13946 whole entry): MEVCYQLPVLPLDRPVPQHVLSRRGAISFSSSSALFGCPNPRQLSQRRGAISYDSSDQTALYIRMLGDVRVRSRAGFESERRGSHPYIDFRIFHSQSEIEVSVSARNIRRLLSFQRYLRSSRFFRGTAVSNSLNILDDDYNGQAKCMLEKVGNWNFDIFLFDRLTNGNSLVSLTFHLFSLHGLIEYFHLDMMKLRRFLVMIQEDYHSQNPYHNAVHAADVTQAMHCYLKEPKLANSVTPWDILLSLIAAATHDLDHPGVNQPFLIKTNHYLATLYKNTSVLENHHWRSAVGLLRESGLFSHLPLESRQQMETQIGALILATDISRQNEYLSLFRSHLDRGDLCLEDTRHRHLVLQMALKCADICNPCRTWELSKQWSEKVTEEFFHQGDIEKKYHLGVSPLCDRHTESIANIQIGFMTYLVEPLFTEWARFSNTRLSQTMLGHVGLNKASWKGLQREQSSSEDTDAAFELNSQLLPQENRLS

PDE1A = PDE1A (Homo sapiens, UniProt P54750); experiment: Inhibition of human PDE1A at 100 uM
Chain of PDE1A (P54750 whole entry): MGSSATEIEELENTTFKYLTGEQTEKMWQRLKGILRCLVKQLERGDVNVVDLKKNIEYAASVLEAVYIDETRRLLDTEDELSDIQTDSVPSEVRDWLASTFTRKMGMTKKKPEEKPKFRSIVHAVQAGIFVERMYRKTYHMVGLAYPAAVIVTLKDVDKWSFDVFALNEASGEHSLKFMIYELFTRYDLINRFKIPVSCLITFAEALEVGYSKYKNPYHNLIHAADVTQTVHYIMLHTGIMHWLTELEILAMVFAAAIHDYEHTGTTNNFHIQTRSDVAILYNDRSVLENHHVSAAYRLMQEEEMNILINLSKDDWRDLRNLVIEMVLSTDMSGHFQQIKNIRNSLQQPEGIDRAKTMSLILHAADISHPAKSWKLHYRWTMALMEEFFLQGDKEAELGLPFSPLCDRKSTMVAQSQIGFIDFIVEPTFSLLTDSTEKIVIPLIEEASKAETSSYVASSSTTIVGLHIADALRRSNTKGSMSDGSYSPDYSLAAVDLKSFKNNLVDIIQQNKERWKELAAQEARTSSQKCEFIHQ

PDE5A = PDE5A (Homo sapiens, UniProt O76074); experiment: Inhibition of human PDE5A at 100 uM

T1 sequence (Q07343 whole entry): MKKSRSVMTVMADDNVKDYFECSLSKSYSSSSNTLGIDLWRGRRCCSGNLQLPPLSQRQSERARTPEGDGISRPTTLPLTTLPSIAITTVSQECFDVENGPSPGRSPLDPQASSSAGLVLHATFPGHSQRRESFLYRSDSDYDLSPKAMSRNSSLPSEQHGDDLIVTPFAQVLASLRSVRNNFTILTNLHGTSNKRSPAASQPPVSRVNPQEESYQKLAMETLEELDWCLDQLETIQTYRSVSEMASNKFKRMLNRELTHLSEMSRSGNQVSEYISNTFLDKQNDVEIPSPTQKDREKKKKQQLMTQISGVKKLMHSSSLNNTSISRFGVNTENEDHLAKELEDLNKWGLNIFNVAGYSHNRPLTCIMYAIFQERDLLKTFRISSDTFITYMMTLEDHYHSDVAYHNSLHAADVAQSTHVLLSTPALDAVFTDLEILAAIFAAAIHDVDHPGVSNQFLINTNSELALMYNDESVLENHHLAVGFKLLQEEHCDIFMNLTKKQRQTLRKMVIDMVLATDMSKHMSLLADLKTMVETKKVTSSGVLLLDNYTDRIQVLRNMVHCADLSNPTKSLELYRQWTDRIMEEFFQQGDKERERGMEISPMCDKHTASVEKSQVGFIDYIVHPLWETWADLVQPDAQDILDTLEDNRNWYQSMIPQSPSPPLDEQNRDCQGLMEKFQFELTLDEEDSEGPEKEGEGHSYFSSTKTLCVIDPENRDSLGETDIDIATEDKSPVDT

| SMILES | IC50 [1] [µM] | IC50 [3] [µM] | IC50 (PBMC [2]) [µM] | also measured |
| --- | --- | --- | --- | --- |
| COc1cc2c(cc1O)CN1C(=O)OCC1C2 (configuration not stated) | > 100 |  |  |  |
| COc1cc2c(cc1OC1CCCC1)C(C)N1C(=O)OCC1C2 (mixture of isomers) | 1.35 | 12.8 | 2.6 |  |
| CCCCCCC1c2cc(OC3CCCC3)c(OC)cc2CC2COC(=O)N21 (mixture of isomers) | 2.1 | 23.1 | 7.98 |  |
| COc1cc2c(cc1OC1CCCC1)C(C1CCCCC1)N1C(=O)OCC1C2 (mixture of isomers) | 2.06 | 26.7 | 9.05 |  |
| CCCCCCOc1cc2c(cc1OC)CC1COC(=O)N1C2 (racemic) | 6.05 |  |  |  |
| CCCCCOc1cc2c(cc1OC)CC1COC(=O)N1C2 (racemic) | 4.1 | 23.3 |  |  |
| COc1cc2c(cc1OC)CN1C(=O)OCC1C2 (racemic) | 52.1 |  |  |  |
| COc1cc2c(cc1OC1CCCCC1)CN1C(=O)OCC1C2 (racemic) | 2.62 | 13.9 | 8.4 |  |
| COc1ccc(C2CNC(=O)C2)cc1OC1CCCC1 (configuration not stated) [ROLIPRAM] |  |  | 10.8 | inhibition in vivo at 10 mg/kg (Mus musculus): 41%; inhibition in vivo at 10 mg/kg (Rattus norvegicus): 32.3% |

Continued by falling IC50 [1], values first:

| IC50 [1] [µM] | IC50 [3] [µM] | SMILES | IC50 (PBMC [2]) [µM] | also measured |
| --- | --- | --- | --- | --- |
| 22.4 |  | CCCOc1cc2c(cc1OC)CC1COC(=O)N1C2 (racemic) |  |  |
| 8.18 |  | COc1cc2c(cc1OCc1ccccc1)CN1C(=O)OCC1C2 (configuration not stated) |  |  |
| 1.95 | 31.6 | COc1cc2c(cc1OC1CCCC1)C(c1ccccc1)N1C(=O)OCC1C2 (mixture of isomers) | 6.75 | inhibition in vivo at 10 mg/kg (Mus musculus): 40.4%; inhibition in vivo at 10 mg/kg (Rattus norvegicus): 28.1% |
| 1.3 | 7.15 | COc1cc2c(cc1OCC1CC1)CN1C(=O)OCC1C2 (racemic) | 9.58 |  |
| 0.6 | 5.13 | COc1cc2c(cc1OC1CCCC1)CN1C(=O)OCC1C2 (racemic) | 1.35 | inhibition at 100 µM (PDE3B): 5%; inhibition in vivo at 10 mg/kg (Mus musculus): 48.2%; inhibition [4]: 100%; Ratio IC50 (PBMC [5]): 7; inhibition at 100 µM (PDE6C): 8%; inhibition at 100 µM (PDE9A): 2%; inhibition at 100 µM (PDE10A): 1%; inhibition at 100 µM (PDE11A): 3%; inhibition at 100 µM (PDE2A): 3%; inhibition at 100 µM (PDE8A): 12%; inhibition at 100 µM (PDE7A): 5%; inhibition at 100 µM (PDE1A): 12%; inhibition at 100 µM (PDE5A): 14%; inhibition in vivo at 10 mg/kg (Rattus norvegicus): 42.3% |
